# Source: article PMC2673089 (Journal of pharmaceutical sciences, 2008)
# How the values were obtained:
# [1] = system: extracellular levels of DA in the nucleus accumbens (NAc); test: Intracerebral microdialysis of NAc dopamine; format: in vivo, Sprague–Dawley rats; details: for maximal increase of DA: NAc dialysate; for time DA levels remained significantly elevated above basal: post hoc p < 0.05
# Outline: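 CMA/12 probe (2 mm) was perfused with aCSF at 1 μL/min. Dialysate was collected over 10-min periods to 360 min. DA by HPLC-ECD, as % of mean of four basal samples. Repeated-measures ANOVA, Dunnett vs time zero.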
# [2] = biological target: human CYP2D6 (Homo sapiens, UniProt P10635); test: Metabolism by recombinant human CYP2D6 Supersomes; format: in vitro ADME
# [3] = biological target: T1, rat CYP1A2 (Rattus norvegicus, UniProt P04799); test: Metabolism by recombinant rat CYP1A2 Supersomes; format: in vitro ADME
# T1 sequence (P04799 1-513): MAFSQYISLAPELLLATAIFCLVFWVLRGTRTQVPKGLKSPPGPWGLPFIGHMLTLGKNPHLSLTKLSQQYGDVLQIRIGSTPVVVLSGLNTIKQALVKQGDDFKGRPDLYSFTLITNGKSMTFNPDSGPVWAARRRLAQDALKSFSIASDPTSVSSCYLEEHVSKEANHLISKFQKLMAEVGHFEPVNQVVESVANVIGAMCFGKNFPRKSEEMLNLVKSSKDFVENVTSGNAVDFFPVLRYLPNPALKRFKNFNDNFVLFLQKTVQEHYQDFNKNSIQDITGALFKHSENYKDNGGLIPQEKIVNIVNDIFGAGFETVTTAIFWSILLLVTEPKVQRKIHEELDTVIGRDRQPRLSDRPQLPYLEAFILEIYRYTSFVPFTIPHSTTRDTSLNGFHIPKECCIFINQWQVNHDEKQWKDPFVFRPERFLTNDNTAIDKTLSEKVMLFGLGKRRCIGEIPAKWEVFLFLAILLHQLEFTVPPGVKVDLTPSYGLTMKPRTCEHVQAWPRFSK
# [4] = system: Caco-2 monolayers; test: Bidirectional transport and verapamil inhibition across Caco-2 monolayers; format: in vitro ADME
# [5] = 0.1 mM, absence of verapamil, mean ± SD (n = 3)
# human CYP2D6, sequence (P10635 whole entry): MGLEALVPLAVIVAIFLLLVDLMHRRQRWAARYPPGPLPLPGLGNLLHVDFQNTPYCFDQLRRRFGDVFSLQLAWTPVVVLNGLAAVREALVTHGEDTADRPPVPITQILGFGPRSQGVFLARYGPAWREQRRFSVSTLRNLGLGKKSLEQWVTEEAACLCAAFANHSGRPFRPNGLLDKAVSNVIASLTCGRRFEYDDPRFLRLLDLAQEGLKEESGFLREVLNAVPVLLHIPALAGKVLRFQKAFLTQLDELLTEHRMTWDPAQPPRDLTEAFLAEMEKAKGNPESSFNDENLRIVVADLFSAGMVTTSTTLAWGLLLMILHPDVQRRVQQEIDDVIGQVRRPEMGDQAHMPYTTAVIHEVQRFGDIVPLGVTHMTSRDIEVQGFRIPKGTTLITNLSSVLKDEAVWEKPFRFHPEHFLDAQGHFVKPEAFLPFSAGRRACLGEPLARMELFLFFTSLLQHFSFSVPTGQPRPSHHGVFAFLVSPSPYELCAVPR
structure (smiles),measurement,setting,value
"CC(C)[C@@H](N)CN1C2CCC1CC(OC(c1ccc(F)cc1)c1ccc(F)cc1)C2 (stereo partly drawn) [GA2-50, N-((R)-2″-amino-3″-methyl-n-butyl)-3α-[(bis-4′-fluorophenyl)methoxy]tropane]",maximal DA elevation relative to basal,[1]; 5 mg/kg i.v.,1.6 fold
same,time of maximal DA increase postdose,[1]; 5 mg/kg i.v.,20 min
same,maximal increase of DA,[1]; 5 mg/kg i.v.,159 % of the basal values
same,time DA levels remained significantly elevated above basal,[1]; 5 mg/kg i.v.,up to 1 h
same,maximal DA elevation relative to basal,[1]; 10 mg/kg i.v.,2.7 fold
same,time of maximal DA increase postdose,[1]; 10 mg/kg i.v.,30 min
same,maximal increase of DA,[1]; 10 mg/kg i.v.,274 % of the basal values
same,time DA levels remained significantly elevated above basal,"[1]; 10 mg/kg i.v., whole 6 h experiment",≥ 6 h
same,effect on cocaine-induced DA elevation,"[1]; GA2-50 + cocaine, 5 mg/kg of each i.v., simultaneous administration",did not have significant effect on the DA elevation induced by cocaine
same,Intrinsic Clearance,"[2]; Human CYP 2D6 50 pmol/mL, 4 μM",0.15 ± 0.02 (b) microliters per minute per picomole of P450
same,Substrate disappearance after 60 min incubation vs control,"[2]; human CYP2D6, 10 μM, 50 pmol/mL P450, p < 0.05",statistically significant disappearance
same,Intrinsic Clearance,"[3]; Rat CYP 1A2 50 pmol/mL, 4 μM",0.06 ± 0.01 (d) microliters per minute per picomole of P450
same,Substrate disappearance after 60 min incubation vs control,"[3]; rat CYP1A2, 10 μM, 50 pmol/mL P450, p < 0.05",statistically significant disappearance
same,Permeability relative to JHW 025,[4],> 4 fold
same,Efflux Ratio,"[4]; 0.1 mM, Papp(B-A)/Papp(A-B)",8.3
same,Papp A-B,[4]; [5],1.37 ± 0.08 × 10^−6 cm/s
same,Papp B-A,[4]; [5],11.36 ± 1.41 × 10^−6 cm/s
same,Enhancement ratio of A-B transport by verapamil,[4]; verapamil 200 μM,3.4
